# Active and inactive are the calls of the source. The rule behind the calls is not given here.
# Target: T1, Phosphatidylinositol 3,4,5-trisphosphate 5-phosphatase 2 (Homo sapiens, UniProt O15357)
# T1 sequence (O15357 whole entry): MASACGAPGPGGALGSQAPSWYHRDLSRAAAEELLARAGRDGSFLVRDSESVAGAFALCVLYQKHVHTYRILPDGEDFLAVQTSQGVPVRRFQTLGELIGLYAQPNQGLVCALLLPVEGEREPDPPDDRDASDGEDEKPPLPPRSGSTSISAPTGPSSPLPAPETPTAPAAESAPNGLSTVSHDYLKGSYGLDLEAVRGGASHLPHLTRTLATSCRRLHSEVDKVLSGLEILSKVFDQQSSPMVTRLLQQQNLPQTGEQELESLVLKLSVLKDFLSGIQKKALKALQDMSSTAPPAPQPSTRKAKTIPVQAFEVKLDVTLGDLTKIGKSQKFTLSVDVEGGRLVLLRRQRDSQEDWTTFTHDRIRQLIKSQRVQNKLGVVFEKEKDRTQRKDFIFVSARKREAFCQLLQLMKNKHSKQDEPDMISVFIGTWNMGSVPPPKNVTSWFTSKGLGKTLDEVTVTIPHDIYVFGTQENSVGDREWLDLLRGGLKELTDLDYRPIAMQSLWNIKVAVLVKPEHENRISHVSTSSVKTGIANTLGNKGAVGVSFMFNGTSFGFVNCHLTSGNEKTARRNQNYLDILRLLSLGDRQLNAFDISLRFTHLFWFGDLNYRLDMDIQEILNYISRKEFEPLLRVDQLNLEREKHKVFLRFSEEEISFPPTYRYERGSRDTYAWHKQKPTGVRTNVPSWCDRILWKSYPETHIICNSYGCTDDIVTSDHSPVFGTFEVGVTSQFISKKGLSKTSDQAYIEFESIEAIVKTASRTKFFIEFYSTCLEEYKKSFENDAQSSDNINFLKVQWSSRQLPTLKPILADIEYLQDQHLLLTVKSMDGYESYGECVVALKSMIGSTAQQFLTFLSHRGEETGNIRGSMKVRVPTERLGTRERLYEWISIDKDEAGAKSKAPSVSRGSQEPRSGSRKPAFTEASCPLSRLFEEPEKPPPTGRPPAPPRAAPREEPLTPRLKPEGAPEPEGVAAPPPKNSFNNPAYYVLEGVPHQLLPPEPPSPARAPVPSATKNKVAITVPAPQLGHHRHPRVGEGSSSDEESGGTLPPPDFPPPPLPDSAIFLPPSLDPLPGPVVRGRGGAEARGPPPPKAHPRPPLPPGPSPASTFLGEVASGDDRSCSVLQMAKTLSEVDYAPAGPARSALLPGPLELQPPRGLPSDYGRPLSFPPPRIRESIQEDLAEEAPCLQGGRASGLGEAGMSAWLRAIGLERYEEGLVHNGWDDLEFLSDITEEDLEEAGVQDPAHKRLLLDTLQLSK
# Assay: Inhibition of SHIP2 (unknown origin)
# Details: not given
row,IC50,SMILES
1,1.1 µM,CC(C)N(CCNc1ccc(-c2cc(-c3ccc(F)cc3)n(-c3ccc(Cl)c(Cl)c3)n2)cn1)C(C)C

# Target: T2, Phosphatidylinositol 3,4,5-trisphosphate 5-phosphatase 2 (Mus musculus) (UniProt Q6P549)
# T2 sequence (whole entry): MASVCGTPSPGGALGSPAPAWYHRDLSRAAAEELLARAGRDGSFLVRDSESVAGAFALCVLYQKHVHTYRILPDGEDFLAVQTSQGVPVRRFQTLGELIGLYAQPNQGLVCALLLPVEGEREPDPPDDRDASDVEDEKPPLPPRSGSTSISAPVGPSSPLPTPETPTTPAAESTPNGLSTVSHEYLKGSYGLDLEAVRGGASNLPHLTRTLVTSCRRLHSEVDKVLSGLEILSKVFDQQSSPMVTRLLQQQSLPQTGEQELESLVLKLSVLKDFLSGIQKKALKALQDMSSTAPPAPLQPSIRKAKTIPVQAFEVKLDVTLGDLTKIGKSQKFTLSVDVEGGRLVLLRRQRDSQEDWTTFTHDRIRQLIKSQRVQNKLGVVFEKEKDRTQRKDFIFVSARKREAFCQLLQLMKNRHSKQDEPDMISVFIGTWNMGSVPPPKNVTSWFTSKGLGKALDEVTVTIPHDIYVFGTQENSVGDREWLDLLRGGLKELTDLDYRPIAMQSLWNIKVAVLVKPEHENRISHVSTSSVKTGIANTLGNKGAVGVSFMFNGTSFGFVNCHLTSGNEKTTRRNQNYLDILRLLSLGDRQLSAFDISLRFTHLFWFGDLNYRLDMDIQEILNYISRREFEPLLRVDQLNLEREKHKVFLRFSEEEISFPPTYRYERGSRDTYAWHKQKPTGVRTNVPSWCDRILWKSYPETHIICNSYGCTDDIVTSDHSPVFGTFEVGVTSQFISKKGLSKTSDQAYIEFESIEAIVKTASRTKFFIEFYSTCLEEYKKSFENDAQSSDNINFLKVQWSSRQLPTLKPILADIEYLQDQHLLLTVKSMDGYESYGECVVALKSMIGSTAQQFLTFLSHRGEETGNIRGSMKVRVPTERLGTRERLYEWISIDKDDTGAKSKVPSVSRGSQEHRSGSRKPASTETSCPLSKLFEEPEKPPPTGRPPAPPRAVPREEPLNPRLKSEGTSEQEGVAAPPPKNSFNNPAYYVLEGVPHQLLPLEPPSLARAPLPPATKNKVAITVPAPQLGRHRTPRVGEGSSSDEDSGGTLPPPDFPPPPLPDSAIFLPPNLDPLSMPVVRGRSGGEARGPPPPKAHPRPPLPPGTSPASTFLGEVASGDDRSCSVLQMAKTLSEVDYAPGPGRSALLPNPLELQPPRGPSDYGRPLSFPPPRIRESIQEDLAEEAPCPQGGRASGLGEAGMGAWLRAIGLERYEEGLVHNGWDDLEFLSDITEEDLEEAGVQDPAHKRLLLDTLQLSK
# Assay: Inhibition of SHIP2 in mouse 3T3L1 cells assessed as reduction of TNF-alpha induced decrease in insulin-stimulated Akt phosphorylation at Thr308 at 10 uM treated for 15 mins after TNF alpha challenge for 16 hrs and prior to insulin stimulation measured after 2 hrs by Western blot analysis
# Type: cell-based
# Details: 3T3-L1
# Summary of the method: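 3T3-L1 fibroblasts differentiated into adipocytes, then serum-starved 16 h with TNFα 20 ng/mL. Treated with compound 10 µM or 0.1% DMSO for 15 min, then stimulated with 17 nM insulin at 37 °C for 2 h. Cells lysed on ice at pH 7.5 and Thr308 phospho-Akt measured by western blot. Results given as fold change versus TNFα+insulin control. Mean ± SE.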
row,SMILES,inhibition
1,O=C(CCc1ccccc1)Nc1cc(OCc2ccc(Cl)cc2)ccn1,Active
2,O=C(Cc1cc(F)cc(F)c1)Nc1cc(COCc2ccc(F)cc2)ccn1,Active
3,O=C(CCc1ccccc1)Nc1cc(COCc2ccc(F)cc2)ccn1,Active
4,O=C(Cc1ccccc1)Nc1cc(COCc2ccc(Cl)cc2)ccn1,Active
5,O=C(CCc1ccccc1)Nc1cc(COCc2ccccc2)ccn1,Active
6,O=C(CCc1ccccc1)Nc1cc(COCc2ccc(Cl)cc2)ccn1,Active

# Further lines, results first:
row,inhibition,SMILES
1,Active,O=C(Cc1ccccc1C(F)(F)F)Nc1cc(OCc2ccc(Cl)cc2)ccn1
2,Active,O=C(Cc1c(F)cccc1F)Nc1cc(OCc2ccc(F)cc2)ccn1
3,Active,O=C(Cc1ccccc1)Nc1cc(OCc2ccc(F)cc2)ccn1
4,Active,O=C(Cc1ccc(F)cc1)Nc1cc(OCc2ccc(F)cc2)ccn1
5,Active,O=C(Cc1c(F)cccc1F)Nc1cc(COCc2ccc(F)cc2)ccn1

# From ChEMBL document CHEMBL2331279, “Rational design and synthesis of 4-substituted 2-pyridin-2-ylamides with inhibitory effects on SH2 domain-containing inositol 5'-phosphatase 2 (SHIP2)” (Eur J Med Chem, 2013)
